Among the data in ChEMBL document CHEMBL1131623, “Newly synthesized L-enantiomers of 3'-fluoro-modified beta-2'-deoxyribonucleoside 5'-triphosphates inhibit hepatitis B DNA polymerases but not the five cellular DNA polymerases alpha, beta, gamma, delta, and epsilon nor HIV-1 reverse transcriptase” (J Med Chem, 1998) are IC50 values, retold here.

One assay concerns the target DNA polymerase beta (Homo sapiens, UniProt P06746). Description: Compound was evaluated for the inhibition of cellular DNA polymerase (beta). Put shortly:
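HeLa-derived pol β (0.25 unit), 15 min at 37 °C, in 50 mM Tris-HCl pH 8.7, 100 mM KCl, 10 mM MgCl2, 1 mM DTT, 0.4 mg/mL BSA. TTP analogues were tested on poly(dA)·oligo(dT)15 with [3H]TTP. dCTP analogues used activated DNA, [3H]dCTP and the other three dNTPs. Read-out was [3H] incorporation.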

Assay [1] has as its target Human immunodeficiency virus type 1 reverse transcriptase (Human immunodeficiency virus 1, UniProt Q72547). The experiment in a line: Compound was evaluated for 50% inhibition of HIV-RT (HIV reverse transcriptase).
The subject of the next assay is Hepatitis B virus. The experiment in a line: Compound was evaluated for 50% inhibition of HBV polymerases (Hepatitis B virus). The assay is classed as functional, organism-based. Put shortly:
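Endogenous polymerase in virions pelleted from HBV- or DHBV-positive sera, resuspended in PBS and lysed with 2-mercaptoethanol/Nonidet P-40. Run 60 min at 37 °C in 50 mM Tris-HCl pH 8.1, 60 mM KCl, 40 mM MgCl2. Substrates were 100 μM each of the three unlabeled dNTPs plus 0.4 μM [3H]TTP or [3H]dCTP, chosen by analogue type.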

The nature of assay [2]: Compound was evaluated for the inhibition of cellular DNA polymerase (delta). The method, boiled down:
(§1)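 Calf thymus pols δ and ε (0.05 unit), 30 min at 37 °C, in 50 mM Bis-Tris pH 6.5, 6 mM MgCl2, 1 mM DTT, 250 μg/mL BSA. Templates were 3.5 μM poly(dA)·oligo(dT)15 with 10 μM [3H]TTP, or activated DNA with [3H]dCTP for dCTP analogues. δ assays also received recombinant PCNA at 10 μg/mL.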

In assay [3] the target is T1, DNA polymerase subunit gamma-1 (Homo sapiens, UniProt P54098).
T1 sequence (P54098 whole entry): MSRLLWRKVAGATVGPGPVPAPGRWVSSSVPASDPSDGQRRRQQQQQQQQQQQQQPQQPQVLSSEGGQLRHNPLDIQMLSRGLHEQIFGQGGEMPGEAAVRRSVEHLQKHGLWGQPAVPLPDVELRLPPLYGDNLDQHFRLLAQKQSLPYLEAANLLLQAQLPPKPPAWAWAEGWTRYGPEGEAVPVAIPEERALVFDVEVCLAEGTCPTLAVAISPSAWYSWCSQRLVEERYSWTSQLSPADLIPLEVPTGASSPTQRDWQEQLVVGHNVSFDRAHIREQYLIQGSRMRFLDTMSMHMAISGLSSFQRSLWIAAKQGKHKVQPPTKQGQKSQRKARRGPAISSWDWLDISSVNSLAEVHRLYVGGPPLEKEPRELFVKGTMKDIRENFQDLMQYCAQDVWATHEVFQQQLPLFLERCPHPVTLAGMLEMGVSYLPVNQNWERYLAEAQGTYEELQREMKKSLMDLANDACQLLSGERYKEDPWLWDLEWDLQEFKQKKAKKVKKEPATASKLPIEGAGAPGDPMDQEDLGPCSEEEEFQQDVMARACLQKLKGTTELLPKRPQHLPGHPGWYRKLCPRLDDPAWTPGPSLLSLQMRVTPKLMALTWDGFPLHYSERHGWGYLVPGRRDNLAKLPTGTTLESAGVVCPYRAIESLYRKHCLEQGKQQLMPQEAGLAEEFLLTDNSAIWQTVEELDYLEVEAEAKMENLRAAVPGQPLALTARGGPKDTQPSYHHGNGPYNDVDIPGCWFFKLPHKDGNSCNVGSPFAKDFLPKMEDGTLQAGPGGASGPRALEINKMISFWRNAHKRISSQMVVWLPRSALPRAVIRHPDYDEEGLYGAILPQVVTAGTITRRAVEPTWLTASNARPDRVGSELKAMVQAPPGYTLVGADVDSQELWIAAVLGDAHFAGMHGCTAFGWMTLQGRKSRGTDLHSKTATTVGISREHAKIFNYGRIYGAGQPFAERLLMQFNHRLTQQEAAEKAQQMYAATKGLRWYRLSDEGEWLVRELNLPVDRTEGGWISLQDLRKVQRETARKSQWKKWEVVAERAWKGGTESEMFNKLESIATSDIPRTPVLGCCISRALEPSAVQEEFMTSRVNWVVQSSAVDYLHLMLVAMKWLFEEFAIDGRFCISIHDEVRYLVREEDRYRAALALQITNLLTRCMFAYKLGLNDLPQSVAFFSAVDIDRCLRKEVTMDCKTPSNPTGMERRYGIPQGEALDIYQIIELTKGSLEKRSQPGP
The experiment in a line: Compound was evaluated for the inhibition of cellular DNA polymerase (gamma).

Assay [4] has as its target T2, DNA polymerase alpha catalytic subunit (Homo sapiens, UniProt P09884).
T2 sequence (P09884 whole entry): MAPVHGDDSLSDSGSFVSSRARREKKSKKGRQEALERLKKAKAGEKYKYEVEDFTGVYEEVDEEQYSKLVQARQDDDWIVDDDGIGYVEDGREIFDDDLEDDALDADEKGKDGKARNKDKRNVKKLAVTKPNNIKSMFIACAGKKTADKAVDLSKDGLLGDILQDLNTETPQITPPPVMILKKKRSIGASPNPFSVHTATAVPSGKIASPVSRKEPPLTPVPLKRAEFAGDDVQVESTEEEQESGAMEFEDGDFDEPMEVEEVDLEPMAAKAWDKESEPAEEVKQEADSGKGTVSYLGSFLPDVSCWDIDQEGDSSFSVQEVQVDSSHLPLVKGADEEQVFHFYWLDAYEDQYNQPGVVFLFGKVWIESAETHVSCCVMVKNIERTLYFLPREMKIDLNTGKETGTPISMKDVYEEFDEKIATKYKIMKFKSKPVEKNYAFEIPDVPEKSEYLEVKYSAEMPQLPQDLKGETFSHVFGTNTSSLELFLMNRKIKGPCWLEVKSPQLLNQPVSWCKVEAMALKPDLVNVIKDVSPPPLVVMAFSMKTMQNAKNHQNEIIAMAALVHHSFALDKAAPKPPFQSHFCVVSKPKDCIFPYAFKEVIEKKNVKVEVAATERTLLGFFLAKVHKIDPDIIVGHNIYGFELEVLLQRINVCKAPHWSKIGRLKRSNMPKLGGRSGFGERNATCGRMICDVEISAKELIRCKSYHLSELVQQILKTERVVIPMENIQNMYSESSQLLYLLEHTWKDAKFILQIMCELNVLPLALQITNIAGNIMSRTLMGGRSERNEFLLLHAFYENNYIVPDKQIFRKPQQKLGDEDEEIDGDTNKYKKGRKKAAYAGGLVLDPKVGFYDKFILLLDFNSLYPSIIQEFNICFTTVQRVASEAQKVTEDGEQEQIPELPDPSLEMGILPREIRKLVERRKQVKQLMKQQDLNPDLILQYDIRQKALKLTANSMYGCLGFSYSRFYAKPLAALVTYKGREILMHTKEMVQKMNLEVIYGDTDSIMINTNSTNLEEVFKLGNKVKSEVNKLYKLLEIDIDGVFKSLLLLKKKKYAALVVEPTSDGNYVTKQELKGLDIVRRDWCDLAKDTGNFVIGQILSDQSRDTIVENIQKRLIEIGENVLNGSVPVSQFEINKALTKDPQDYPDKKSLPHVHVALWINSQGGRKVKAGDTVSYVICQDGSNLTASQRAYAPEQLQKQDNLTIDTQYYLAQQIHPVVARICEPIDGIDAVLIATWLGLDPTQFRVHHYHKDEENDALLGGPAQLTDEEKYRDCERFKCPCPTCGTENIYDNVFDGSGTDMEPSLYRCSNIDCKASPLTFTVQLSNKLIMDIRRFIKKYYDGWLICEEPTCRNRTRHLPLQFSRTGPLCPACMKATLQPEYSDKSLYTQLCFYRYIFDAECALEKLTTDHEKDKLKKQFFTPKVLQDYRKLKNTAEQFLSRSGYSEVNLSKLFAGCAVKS
The experiment in a line: Compound was evaluated for the inhibition of cellular DNA polymerase (alpha).

For a further assay, the system named is Nucleic Acid. The experiment in a line: Compound was evaluated for the inhibition of cellular DNA polymerase (epsilon). The assay is classed as nucleic-acid assay. The conditions noted are these: Bos taurus. The method, boiled down: as §1

In general, IC50 refers to the point on the concentration scale where inhibition reaches its midpoint. A higher IC50 goes with weaker potency in that assay. With `Cc1cn([C@@H]2C[C@@H](F)[C@H](COP(=O)(O)OP(=O)(O)OP(=O)(O)O)O2)c(=O)nc1N` (stereo in doubt; 19), the IC50 was over 200 µM on DNA polymerase beta; over 100 µM in assay [1]; 1.9 µM with Hepatitis B virus; over 200 µM in assay [2]; over 50 µM in assay [3]; over 200 µM in assay [4].

For `Nc1ccn([C@@H]2C[C@@H](F)[C@H](COP(=O)(O)OP(=O)(O)OP(=O)(O)O)O2)c(=O)n1` (stereo in doubt), the IC50 against DNA polymerase beta is 1 µM; in assay [1], 0.5 µM; in the assay on Hepatitis B virus, 0.5 µM; in assay [2], over 100 µM; in assay [3] it was 2 µM.

For `Nc1ccn([C@@H]2C[C@@H](F)[C@H](COP(=O)(O)OP(=O)(O)OP(=O)(O)O)O2)c(=O)n1` (stereo in doubt; 18), the IC50 against DNA polymerase beta was over 100 µM; in assay [1], over 100 µM; in the assay with Hepatitis B virus, 7 µM; in assay [2], over 200 µM; in assay [3], over 50 µM; with Nucleic Acid, over 100 µM.

Turning to `Cc1cn([C@@H]2C[C@@H](F)[C@H](COP(=O)(O)OP(=O)(O)OP(=O)(O)O)O2)c(=O)[nH]c1=O` (stereo in doubt), the IC50 on DNA polymerase beta was found to be 2.2 µM; in assay [1], 0.05 µM; with Hepatitis B virus, 0.15 µM; in assay [3], 1.5 µM.

Regarding `O=c1ccn([C@@H]2C[C@@H](F)[C@H](COP(=O)(O)OP(=O)(O)OP(=O)(O)O)O2)c(=O)[nH]1` (stereo in doubt), the 50% inhibitory concentration (IC50) is 3 µM at DNA polymerase beta; 0.07 µM in assay [1]; 25 µM in the assay with Hepatitis B virus (Hepatitis B virus); over 100 µM in assay [2]; 3.5 µM in assay [3]; over 100 µM in the assay on Nucleic Acid.

`Cc1cn([C@@H]2C[C@@H](F)[C@H](COP(=O)(O)OP(=O)(O)OP(=O)(O)O)O2)c(=O)nc1N` (stereo in doubt): the IC50 against DNA polymerase beta is 1 µM; in assay [1], 0.6 µM; in the assay on Hepatitis B virus, 0.03 µM; in assay [2], 100 µM; in assay [3] it was 0.5 µM; with Nucleic Acid, over 100 µM. The molecule also returned an IC50 in assay [4] of over 200 µM.

For the molecule `O=c1ccn([C@@H]2C[C@@H](F)[C@H](COP(=O)(O)OP(=O)(O)OP(=O)(O)O)O2)c(=O)[nH]1` (stereo in doubt; 17), the IC50 is over 100 µM against DNA polymerase beta; over 200 µM in assay [1]; 35 µM in the assay with Hepatitis B virus; over 200 µM in assay [2]; over 100 µM in assay [3].

Regarding `Cc1cn([C@@H]2C[C@@H](F)[C@H](COP(=O)(O)OP(=O)(O)OP(=O)(O)O)O2)c(=O)[nH]c1=O` (stereo in doubt; 16), the IC50 was over 200 µM at DNA polymerase beta; 100 µM in assay [1]; 0.25 µM in the assay with Hepatitis B virus (Hepatitis B virus); over 200 µM in assay [2]; over 100 µM in assay [3]; over 100 µM in the assay with Nucleic Acid.
